We go through 5 molecules from ChEMBL document CHEMBL4765355, “Synthesis of adenine dinucleosides SAM analogs as specific inhibitors of SARS-CoV nsp14 RNA cap guanine-N7-methyltransferase” (Eur J Med Chem, 2020).

pIC50, pKd: −log10 of the molar value. Active and inactive are the calls of the source. The rule behind the calls is not given here.

For data set [1], the system named is Severe acute respiratory syndrome-related coronavirus. Description: Binding affinity to SARS-CoV nsp14 assessed as increase in melting temperature at 1 mM at pH 7.5 by differential scanning fluorimetry. The method in brief: (§1)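 Purified SARS-CoV nsp14 (5 µM) in 20 mM HEPES pH 7.5, 150 mM NaCl and 1X SYPRO orange, with 1 mM compound (DMSO stock; SAM and sinefungin from water). Protein is mixed with compound before dye is added. Fluorescence is read from 20 to 95 °C at 0.2 °C/min. Tm comes from curve fitting, and ΔTm is taken against a 5% DMSO control.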
A general note: In DSF a fluorescence change marks the thermal transition of the protein.

Data set [2] shares this test system. Briefly: Binding affinity to SARS-CoV nsp14 assessed as melting temperature at 1 mM at pH 7.5 by differential scanning fluorimetry. The gist of the method: as §1
In the next data set the test system is Zika virus. Briefly: Inhibition of 2'-O-methyltransferase in Zika virus at 200 uM.
Data set [3] has as its target RNA-N7 MTase (mRNA cap guanine-N(7) methyltransferase) (Homo sapiens, UniProt O43148). Description: Inhibition of N-terminal His6-tagged human RNA-N7 MTase expressed in Escherichia coli using GpppAC4 and [3H]SAM as substrate at 50 uM preincubated with enzyme followed by substrate addition and measured after 30 mins by filter binding assay. The following applies: probe GpppAC4 and [3H]SAM. The gist of the method:
(§2)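 Filter binding assay in 40 mM Tris-HCl pH 8.0, 1 mM DTT, 1 mM MgCl2, 2 µM SAM, 0.1 µM 3H-SAM and 0.7 µM GpppAC4 RNA. Enzyme is nsp14 (50 nM), hRNMT (50 nM) or vaccinia D1–D12 (41 U). Compound is at 50 µM with 5% final DMSO. Reactions run 30 min at 30 °C, are stopped by ice-cold water dilution, and 3H on DEAE filters is counted. Percent inhibition is relative to a 5% DMSO control, mean of three experiments.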

The test system of a further data set is West Nile virus. Description: Inhibition of 2'-O-methyltransferase in West-Nile virus at 200 uM.
Data set [4] has as its system Severe acute respiratory syndrome-related coronavirus. Description: Inhibition of 2'-O-MTase activity of SARS-CoV nsp10/16 complex at 200 uM.
Data set [5] has the same test system. Briefly: Inhibition of N7-MTase activity of N-terminal His6-tagged SARS-CoV nsp14 expressed in Escherichia coli using GpppAC4 and [3H]SAM as substrate at 50 uM preincubated with enzyme followed by substrate addition and measured after 30 mins by filter binding assay. The gist of the method: as §2
In data set [6] the target is mRNA cap guanine-N(7) methyltransferase (Homo sapiens, UniProt O43148). Description: Inhibition of N-terminal His6-tagged human RNA-N7 MTase expressed in Escherichia coli using GpppAC4 and [3H]SAM as substrate preincubated with enzyme followed by substrate addition and measured after 30 mins by filter binding assay. The gist of the method:
(§3)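 Dose-response filter binding assay with nsp14 or hRNMT (each 50 nM) pre-incubated with increasing compound concentrations (5% final DMSO). Then 0.7 µM GpppAC4, 2 µM SAM and 0.1 µM 3H-SAM are added in Tris pH 8.0/DTT/MgCl2, 30 min at 30 °C. IC50 is taken from a Hill slope fit, mean of three independent experiments.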

A further data set has as its system Dengue virus. Description: Inhibition of 2'-O-methyltransferase in Dengue virus at 200 uM.
Data set [7] deals with Orthopoxvirus vaccinia. Briefly: Inhibition of N7-MTase activity of Vaccinia virus mRNA capping enzyme D1/D12 complex using GpppAC4 and [3H]SAM as substrate at 50 uM preincubated with enzyme followed by substrate addition and measured after 30 mins by filter binding assay. The method in brief: as §2
Data set [8] has as its system Orthopoxvirus vaccinia. Briefly: Inhibition of 2'-O-methyltransferase activity of Vaccinia virus VP39 at 200 uM.
Data set [9] can be described thus: Inhibition of N7-MTase activity of N-terminal His6-tagged SARS-CoV nsp14 expressed in Escherichia coli using GpppAC4 and [3H]SAM as substrate preincubated with enzyme followed by substrate addition and measured after 30 mins by filter binding assay. On the set-up: species or system Severe acute respiratory syndrome-related coronavirus. The method in brief: as §3

A short description of data set [10]: Binding affinity to SARS-CoV nsp14 by TSA based analysis. Further details: species or system Severe acute respiratory syndrome-related coronavirus. The gist of the method: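 Thermal shift assay with nsp14 (5 µM) in HEPES pH 7.5/NaCl/SYPRO orange, using increasing compound concentrations and a 20–95 °C ramp. Apparent KD is obtained by nonlinear regression with a one-site specific binding Hill slope equation.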

mRNA cap guanine-N(7) methyltransferase, sequence (O43148 whole entry): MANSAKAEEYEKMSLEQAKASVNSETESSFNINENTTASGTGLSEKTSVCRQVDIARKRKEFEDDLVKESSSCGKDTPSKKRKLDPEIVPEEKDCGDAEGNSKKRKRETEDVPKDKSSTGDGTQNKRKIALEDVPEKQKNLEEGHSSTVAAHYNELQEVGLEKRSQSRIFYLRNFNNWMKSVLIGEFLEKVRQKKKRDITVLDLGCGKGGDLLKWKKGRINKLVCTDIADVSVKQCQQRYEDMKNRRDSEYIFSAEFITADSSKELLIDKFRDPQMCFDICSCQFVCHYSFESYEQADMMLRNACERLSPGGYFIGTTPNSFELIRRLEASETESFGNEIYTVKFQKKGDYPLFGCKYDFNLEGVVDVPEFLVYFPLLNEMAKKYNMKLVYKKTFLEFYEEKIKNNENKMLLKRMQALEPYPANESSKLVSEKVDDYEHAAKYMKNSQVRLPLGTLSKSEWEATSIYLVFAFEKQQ
RNA-N7 MTase (mRNA cap guanine-N(7) methyltransferase), sequence (O43148 whole entry): as above

For `COc1ccc(S(=O)(=O)N(CCO[C@@H]2[C@H](O)C(CO)O[C@H]2n2cnc3c(N)ncnc32)CC2O[C@@H](n3cnc4c(N)ncnc43)[C@H](O)[C@@H]2O)c([N+](=O)[O-])c1` (single isomer, unassigned), the ΔTm (commonly the change in melting temperature against a reference sample) in data set [1] is 4.6 °C. In data set [2], the Tm is greater than 40 °C. The inhibition result (in the data set on Zika virus; in the data set on West Nile virus; in data set [4]; in the data set with Dengue virus; with Orthopoxvirus vaccinia [8]) was “inactive” throughout. In addition, the inhibition (usually how much of the control response was suppressed) at 0.5 h, 50 µM in [3] worked out at 31.8%. In addition, the inhibition in data set [5] stood at 96.6%; with Orthopoxvirus vaccinia [7], 4.6%. For the same molecule, the pIC50 (as a rule, the IC50 on a negative log10 scale, so that one unit is a factor of ten) was less than 3.30 in data set [6] and 5.41 in data set [9].
Consider `Nc1ncnc2c1ncn2[C@@H]1OC(CN(CCO[C@@H]2[C@H](O)C(CO)O[C@H]2n2cnc3c(N)ncnc32)S(=O)(=O)c2ccc(Cl)c([N+](=O)[O-])c2)[C@@H](O)[C@H]1O` (single isomer, unassigned), for which the thermal shift (ΔTm) in data set [1] stood at 10.8 °C. In addition, the Tm in [2] was greater than 40 °C. Further, the inhibition result (with Zika virus; in the data set with West Nile virus; in data set [4]; in the data set on Dengue virus; in the data set on Orthopoxvirus vaccinia [8]) was “inactive” each time. Besides, the inhibition at 0.5 h, 50 µM in [3] was 33.9%. Further, the pKd (as a rule, the Kd on a negative log10 scale, so that one unit is a factor of ten) in [10] was 5.89. The inhibition came out at 97.2% in data set [5] and 2.8% in the data set on Orthopoxvirus vaccinia [7]. Further, the pIC50 was 3.61 in [6] and 6.22 in data set [9].
For `Nc1ncnc2c1ncn2[C@@H]1OC(CN(CCO[C@@H]2[C@H](O)C(CO)O[C@H]2n2cnc3c(N)ncnc32)S(=O)(=O)c2ccc([N+](=O)[O-])cc2)[C@@H](O)[C@H]1O` (single isomer, unassigned), the ΔTm in data set [1] turned out to be 4.6 °C. The Tm in data set [2] was greater than 40 °C. Also, the inhibition entry (with Zika virus; in the data set on West Nile virus; in data set [4]; in the data set with Dengue virus; with Orthopoxvirus vaccinia [8]) was “inactive” each time. In addition, the inhibition at 0.5 h, 50 µM in data set [3] stood at 66%. Also, the inhibition in data set [5] stood at 88.6%; in the data set with Orthopoxvirus vaccinia [7], 49.8%. For the same molecule, the pIC50 was less than 3.30 in data set [6] and 5.59 in [9].
As for `COc1cc([N+](=O)[O-])ccc1S(=O)(=O)N(CCO[C@@H]1[C@H](O)C(CO)O[C@H]1n1cnc2c(N)ncnc21)CC1O[C@@H](n2cnc3c(N)ncnc32)[C@H](O)[C@@H]1O` (single isomer, unassigned), the ΔTm in data set [1] was 4.6 °C. In addition, the Tm in data set [2] is greater than 40 °C. Besides, the inhibition entry (with Zika virus; in the data set with West Nile virus; in data set [4]; with Dengue virus; in the data set on Orthopoxvirus vaccinia [8]) was “inactive” in each case. This molecule also came in with an inhibition at 0.5 h, 50 µM in data set [3] of 44.2%. In addition, the figures for the inhibition (in data set [5]; in the data set on Orthopoxvirus vaccinia [7]) were 47.6% and 5.3%, respectively. Moreover, the pIC50 in data set [6] was 3.77; in data set [9] it was 4.15.
Turning to `Nc1ncnc2c1ncn2[C@@H]1OC(CN(CCO[C@@H]2[C@H](O)C(CO)O[C@H]2n2cnc3c(N)ncnc32)S(=O)(=O)c2ccc(C(F)(F)F)cc2[N+](=O)[O-])[C@@H](O)[C@H]1O` (single isomer, unassigned), the ΔTm in [1] was found to be 4.6 °C. In data set [2], the Tm was greater than 40 °C. For the same molecule, the inhibition result (with Zika virus; in the data set with West Nile virus; in data set [4]; in the data set on Dengue virus; in the data set with Orthopoxvirus vaccinia [8]) was “inactive” each time. Moreover, the inhibition at 0.5 h, 50 µM in data set [3] worked out at 23.3%. In addition, the inhibition in [5] came to 94.6%; in the data set with Orthopoxvirus vaccinia [7], 10.1%. Also, the values for the pIC50 in [6] and in [9] were 3.56 and 5.24, respectively.
